The source made the active and inactive calls. No cut-off for these calls is given here.
Key:
[1] = target: P2Y purinoceptor 2 (Homo sapiens, UniProt P41231, S296A); assay: Agonist activity at N-terminal HA epitope-tagged human P2Y2 receptor S296A mutant expressed in human 1321N1 cells assessed as increase in intracellular calcium level; format: functional, cell-based
In short: (§1)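 Retrovirally transduced stable 1321N1 astrocytoma lines (wild-type lines of differing expression, or mutants) in suspension, loaded with Oregon Green BAPTA-1/AM for 1 h at room temperature. Cells were plated at 150000 per well in Krebs-HEPES pH 7.4 and held 20 min at 28 °C in the dark.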

[2] = tested on: P2Y purinoceptor 2 (Homo sapiens), P41231 [UNDEFINED MUTATION]; assay: Ratio of efficacy for N-terminal HA epitope-tagged human P2Y2 receptor R194H mutant to efficacy for wild type 3 human P2Y2 receptor
[3] = target: T1, P2Y purinoceptor 2 (Homo sapiens, UniProt P41231, Y198A); assay: Agonist activity at N-terminal HA epitope-tagged human P2Y2 receptor Y198A mutant expressed in human 1321N1 cells assessed as increase in intracellular calcium level; format: functional, cell-based
In short: (§2)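 1321N1 astrocytoma cells stably expressing mutant receptor (retroviral transfection, G418 selection), loaded with Oregon Green BAPTA-1/AM in Krebs-HEPES pH 7.4 for 1 h at room temperature. Plated at 150000 cells/well and held 20 min at 28 °C in the dark. Efficacy relative to 100 µM carbachol.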

[4] = target: T2, P2Y purinoceptor 2 (Homo sapiens, UniProt P41231, Y114A); assay: Agonist activity at N-terminal HA epitope-tagged human P2Y2 receptor Y114A mutant expressed in human 1321N1 cells assessed as increase in intracellular calcium level; format: functional, cell-based; in short: as §2
[5] = target: P2Y purinoceptor 2 (Homo sapiens, UniProt P41231, R272A); assay: Agonist activity at N-terminal HA epitope-tagged human P2Y2 receptor R272A mutant expressed in human 1321N1 cells assessed as increase in intracellular calcium level; format: functional, cell-based; in short: as §2
[6] = target: T3, P2Y purinoceptor 2 (Homo sapiens, UniProt P41231); assay: Agonist activity at N-terminal HA epitope-tagged wild type 3 human P2Y2 receptor expressed in human 1321N1 cells assessed as increase in intracellular calcium level relative to carbachol; format: functional, cell-based
In short: as §1, with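 “dark. Agonist was then injected, with fluorescence read at ex 485/em 520 nm for 60 × 0.4 s.” for “dark.”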

[7] = target: T3, P2Y purinoceptor 2; assay: Agonist activity at N-terminal HA epitope-tagged wild type 4 human P2Y2 receptor expressed in human 1321N1 cells assessed as increase in intracellular calcium level relative to carbachol; format: functional, cell-based
In short: as §1, with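 “dark. Agonist was then injected, with fluorescence read at ex 485/em 520 nm for 60 × 0.4 s.” for “dark.”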

[8] = tested on: P2Y purinoceptor 2 (Homo sapiens), P41231 [Y118A]; assay: Agonist activity at N-terminal HA epitope-tagged human P2Y2 receptor Y118A mutant expressed in human 1321N1 cells assessed as increase in intracellular calcium level relative to carbachol; format: functional, cell-based
In short: as §1, with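 “dark. Agonist was then injected, with fluorescence read at ex 485/em 520 nm for 60 × 0.4 s.” for “dark.”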

[9] = tested on: P2Y purinoceptor 2 (Homo sapiens), P41231 [R177A,R180A]; assay: Agonist activity at N-terminal HA epitope-tagged human P2Y2 receptor R177A_R180A double mutant expressed in human 1321N1 cells assessed as increase in intracellular calcium level relative to carbachol; format: functional, cell-based
In short: as §1, with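 “dark. Agonist was then injected, with fluorescence read at ex 485/em 520 nm for 60 × 0.4 s.” for “dark.”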

[10] = tested on: P2Y purinoceptor 2 (Homo sapiens), P41231 [Y114A]; assay: Agonist activity at N-terminal HA epitope-tagged human P2Y2 receptor Y114A mutant expressed in human 1321N1 cells assessed as increase in intracellular calcium level relative to carbachol; format: functional, cell-based
In short: as §1, with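 “dark. Agonist was then injected, with fluorescence read at ex 485/em 520 nm for 60 × 0.4 s.” for “dark.”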

[11] = tested on: P2Y purinoceptor 2 (Homo sapiens), P41231 [UNDEFINED MUTATION]; assay: Ratio of EC50 for N-terminal HA epitope-tagged human P2Y2 receptor C278S mutant to EC50 for wild type 3 human P2Y2 receptor
[12] = target: T4, P2Y purinoceptor 2 (Homo sapiens, UniProt P41231, Y118A); assay: Agonist activity at N-terminal HA epitope-tagged human P2Y2 receptor Y118A mutant expressed in human 1321N1 cells assessed as increase in intracellular calcium level; format: functional, cell-based; in short: as §2
[13] = target: P2Y purinoceptor 2 (Homo sapiens, UniProt P41231, R180A); assay: Agonist activity at N-terminal HA epitope-tagged human P2Y2 receptor R180A mutant expressed in human 1321N1 cells assessed as increase in intracellular calcium level; format: functional, cell-based; in short: as §2
[14] = target: T5, P2Y purinoceptor 2 (Homo sapiens, UniProt P41231, R177A/R180A); assay: Agonist activity at N-terminal HA epitope-tagged human P2Y2 receptor R177A_R180A double mutant expressed in human 1321N1 cells assessed as increase in intracellular calcium level; format: functional, cell-based; in short: as §2
[15] = tested on: P2Y purinoceptor 2 (Homo sapiens), P41231 [R177A]; assay: Agonist activity at N-terminal HA epitope-tagged human P2Y2 receptor R177A mutant expressed in human 1321N1 cells assessed as increase in intracellular calcium level relative to carbachol; format: functional, cell-based
In short: as §1, with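 “dark. Agonist was then injected, with fluorescence read at ex 485/em 520 nm for 60 × 0.4 s.” for “dark.”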

[16] = target: P2Y purinoceptor 2 (Homo sapiens, UniProt P41231, R177A); assay: Agonist activity at N-terminal HA epitope-tagged human P2Y2 receptor R177A mutant expressed in human 1321N1 cells assessed as increase in intracellular calcium level; format: functional, cell-based; in short: as §2
[17] = target: T3, P2Y purinoceptor 2; assay: Agonist activity at N-terminal HA epitope-tagged wild type 3 human P2Y2 receptor expressed in human 1321N1 cells assessed as increase in intracellular calcium level; format: functional, cell-based; in short: as §1
[18] = tested on: P2Y purinoceptor 2 (Homo sapiens), P41231 [R272A]; assay: Agonist activity at N-terminal HA epitope-tagged human P2Y2 receptor R272A mutant expressed in human 1321N1 cells assessed as increase in intracellular calcium level up to 300 uM relative to carbachol; format: functional, cell-based
In short: as §1, with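 “dark. Agonist was then injected, with fluorescence read at ex 485/em 520 nm for 60 × 0.4 s.” for “dark.”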

[19] = target: T6, P2Y purinoceptor 2 (Homo sapiens, UniProt P41231, C278S); assay: Agonist activity at N-terminal HA epitope-tagged human P2Y2 receptor C278S mutant expressed in human 1321N1 cells assessed as increase in intracellular calcium level; format: functional, cell-based; in short: as §2
[20] = tested on: P2Y purinoceptor 2 (Homo sapiens), P41231 [S296A]; assay: Agonist activity at N-terminal HA epitope-tagged human P2Y2 receptor S296A mutant expressed in human 1321N1 cells assessed as increase in intracellular calcium level relative to carbachol; format: functional, cell-based
In short: as §1, with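 “dark. Agonist was then injected, with fluorescence read at ex 485/em 520 nm for 60 × 0.4 s.” for “dark.”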

[21] = tested on: P2Y purinoceptor 2 (Homo sapiens), P41231 [Y198A]; assay: Agonist activity at N-terminal HA epitope-tagged human P2Y2 receptor Y198A mutant expressed in human 1321N1 cells assessed as increase in intracellular calcium level relative to carbachol; format: functional, cell-based
In short: as §1, with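 “dark. Agonist was then injected, with fluorescence read at ex 485/em 520 nm for 60 × 0.4 s.” for “dark.”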

[22] = tested on: P2Y purinoceptor 2 (Homo sapiens), P41231 [R180A]; assay: Agonist activity at N-terminal HA epitope-tagged human P2Y2 receptor R180A mutant expressed in human 1321N1 cells assessed as increase in intracellular calcium level relative to carbachol; format: functional, cell-based
In short: as §1, with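 “dark. Agonist was then injected, with fluorescence read at ex 485/em 520 nm for 60 × 0.4 s.” for “dark.”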

[23] = target: P2Y purinoceptor 2 (Homo sapiens, UniProt P41231, R194H); assay: Agonist activity at N-terminal HA epitope-tagged human P2Y2 receptor R194H mutant expressed in human 1321N1 cells assessed as increase in intracellular calcium level; format: functional, cell-based; in short: as §2
[24] = tested on: P2Y purinoceptor 2 (Homo sapiens), P41231 [R194H]; assay: Agonist activity at N-terminal HA epitope-tagged human P2Y2 receptor R194H mutant expressed in human 1321N1 cells assessed as increase in intracellular calcium level relative to carbachol; format: functional, cell-based
In short: as §1, with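 “dark. Agonist was then injected, with fluorescence read at ex 485/em 520 nm for 60 × 0.4 s.” for “dark.”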

[25] = tested on: P2Y purinoceptor 2 (Homo sapiens), P41231 [C278S]; assay: Agonist activity at N-terminal HA epitope-tagged human P2Y2 receptor C278S mutant expressed in human 1321N1 cells assessed as increase in intracellular calcium level relative to carbachol; format: functional, cell-based
In short: as §1, with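 “dark. Agonist was then injected, with fluorescence read at ex 485/em 520 nm for 60 × 0.4 s.” for “dark.”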

[26] = target: T3, P2Y purinoceptor 2; assay: Agonist activity at N-terminal HA epitope-tagged wild type 4 human P2Y2 receptor expressed in human 1321N1 cells assessed as increase in intracellular calcium level; format: functional, cell-based; in short: as §1
[27] = tested on: P2Y purinoceptor 2 (Homo sapiens), P41231 [R177A]; assay: Antagonist activity at N-terminal HA epitope-tagged human P2Y2 receptor R177A mutant expressed in human 1321N1 cells assessed as inhibition of UTP-induced calcium mobilization; format: functional, cell-based; settings: concentration not given here
[28] = tested on: P2Y purinoceptor 2 (Homo sapiens), P41231 [UNDEFINED MUTATION]; assay: Ratio of IC50 for N-terminal HA epitope-tagged human P2Y2 receptor C278S mutant to IC50 for wild type 3 human P2Y2 receptor
[29] = target: T1, P2Y purinoceptor 2; assay: Antagonist activity at N-terminal HA epitope-tagged human P2Y2 receptor Y198A mutant expressed in human 1321N1 cells assessed as inhibition of UTP-induced calcium mobilization; format: functional, cell-based
In short: (§3)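 1321N1 cells expressing wild-type or mutant receptor were dye-loaded with Oregon Green BAPTA-1/AM in Krebs-HEPES pH 7.4. Antagonist was preincubated for 20 min at 28 °C in the dark. Cells were then stimulated with UTP at a concentration giving 80-90% of maximal response. Calcium fluorescence read at 520 nm (excitation 485 nm).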

[30] = target: T5, P2Y purinoceptor 2; assay: Antagonist activity at N-terminal HA epitope-tagged human P2Y2 receptor R177A_R180A double mutant expressed in human 1321N1 cells assessed as inhibition of UTP-induced calcium mobilization; format: functional, cell-based; in short: as §3
[31] = tested on: P2Y purinoceptor 2 (Homo sapiens), P41231 [R180A]; assay: Antagonist activity at N-terminal HA epitope-tagged human P2Y2 receptor R180A mutant expressed in human 1321N1 cells assessed as inhibition of UTP-induced calcium mobilization; format: functional, cell-based; settings: concentration not given here
[32] = target: T4, P2Y purinoceptor 2; assay: Antagonist activity at N-terminal HA epitope-tagged human P2Y2 receptor Y118A mutant expressed in human 1321N1 cells assessed as inhibition of UTP-induced calcium mobilization; format: functional, cell-based; in short: as §3
[33] = target: T3, P2Y purinoceptor 2; assay: Antagonist activity at N-terminal HA epitope-tagged wild type 3 human P2Y2 receptor expressed in human 1321N1 cells assessed as inhibition of UTP-induced calcium mobilization; format: functional, cell-based; in short: as §3
[34] = target: T2, P2Y purinoceptor 2; assay: Antagonist activity at N-terminal HA epitope-tagged human P2Y2 receptor Y114A mutant expressed in human 1321N1 cells assessed as inhibition of UTP-induced calcium mobilization; format: functional, cell-based; in short: as §3
[35] = target: T6, P2Y purinoceptor 2; assay: Antagonist activity at N-terminal HA epitope-tagged human P2Y2 receptor C278S mutant expressed in human 1321N1 cells assessed as inhibition of UTP-induced calcium mobilization; format: functional, cell-based; in short: as §3

T3 sequence (P41231 whole entry): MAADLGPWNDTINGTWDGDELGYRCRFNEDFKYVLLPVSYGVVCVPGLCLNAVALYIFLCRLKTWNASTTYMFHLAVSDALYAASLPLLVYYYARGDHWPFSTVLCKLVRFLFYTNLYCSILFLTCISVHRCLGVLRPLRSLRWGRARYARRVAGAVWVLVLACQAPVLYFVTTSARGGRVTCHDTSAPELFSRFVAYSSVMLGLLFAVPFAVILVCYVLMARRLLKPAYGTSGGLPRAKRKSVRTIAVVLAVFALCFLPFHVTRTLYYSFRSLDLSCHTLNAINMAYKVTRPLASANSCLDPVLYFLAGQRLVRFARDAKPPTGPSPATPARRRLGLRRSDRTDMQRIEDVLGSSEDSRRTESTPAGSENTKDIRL
Chain of P2Y purinoceptor 2 (Homo sapiens), P41231 [UNDEFINED MUTATION] (P41231 whole entry, looked up, stated change not applied): as the sequence (P41231 whole entry) above
Chain of P2Y purinoceptor 2 (Homo sapiens), P41231 [R177A] (P41231 whole entry R177A): as the sequence (P41231 whole entry) above, with R177A counted along it
T1 sequence (P41231 whole entry Y198A): as the sequence (P41231 whole entry) above, with Y198A counted along it
T6 sequence (P41231 whole entry C278S): as the sequence (P41231 whole entry) above, with C278S counted along it
T2 sequence (P41231 whole entry Y114A): as the sequence (P41231 whole entry) above, with Y114A counted along it
T5 sequence (P41231 whole entry R177A/R180A): as the sequence (P41231 whole entry) above, with R177A, R180A counted along it
Chain of P2Y purinoceptor 2 (Homo sapiens), P41231 [R180A] (P41231 whole entry R180A): as the sequence (P41231 whole entry) above, with R180A counted along it
T4 sequence (P41231 whole entry Y118A): as the sequence (P41231 whole entry) above, with Y118A counted along it
Chain of P2Y purinoceptor 2 (Homo sapiens, UniProt P41231, R177A) (P41231 whole entry R177A): as the sequence (P41231 whole entry) above, with R177A counted along it
Chain of P2Y purinoceptor 2 (Homo sapiens), P41231 [Y198A] (P41231 whole entry Y198A): as the sequence (P41231 whole entry) above, with Y198A counted along it
Chain of P2Y purinoceptor 2 (Homo sapiens), P41231 [C278S] (P41231 whole entry C278S): as the sequence (P41231 whole entry) above, with C278S counted along it
Chain of P2Y purinoceptor 2 (Homo sapiens), P41231 [R194H] (P41231 whole entry R194H): as the sequence (P41231 whole entry) above, with R194H counted along it
Chain of P2Y purinoceptor 2 (Homo sapiens, UniProt P41231, R194H) (P41231 whole entry R194H): as the sequence (P41231 whole entry) above, with R194H counted along it
Chain of P2Y purinoceptor 2 (Homo sapiens), P41231 [Y114A] (P41231 whole entry Y114A): as the sequence (P41231 whole entry) above, with Y114A counted along it
Chain of P2Y purinoceptor 2 (Homo sapiens), P41231 [R177A,R180A] (P41231 whole entry R177A/R180A): as the sequence (P41231 whole entry) above, with R177A, R180A counted along it
Chain of P2Y purinoceptor 2 (Homo sapiens, UniProt P41231, R180A) (P41231 whole entry R180A): as the sequence (P41231 whole entry) above, with R180A counted along it
Chain of P2Y purinoceptor 2 (Homo sapiens), P41231 [Y118A] (P41231 whole entry Y118A): as the sequence (P41231 whole entry) above, with Y118A counted along it
Chain of P2Y purinoceptor 2 (Homo sapiens), P41231 [S296A] (P41231 whole entry S296A): as the sequence (P41231 whole entry) above, with S296A counted along it
Chain of P2Y purinoceptor 2 (Homo sapiens, UniProt P41231, S296A) (P41231 whole entry S296A): as the sequence (P41231 whole entry) above, with S296A counted along it
Chain of P2Y purinoceptor 2 (Homo sapiens), P41231 [R272A] (P41231 whole entry R272A): as the sequence (P41231 whole entry) above, with R272A counted along it
Chain of P2Y purinoceptor 2 (Homo sapiens, UniProt P41231, R272A) (P41231 whole entry R272A): as the sequence (P41231 whole entry) above, with R272A counted along it

Work on Nc1ncnc2c1ncn2[C@@H]1O[C@H](COP(=O)(O)OP(=O)(O)OP(=O)(O)OP(=O)(O)OC[C@H]2O[C@@H](n3cnc4c(N)ncnc43)[C@H](O)[C@@H]2O)[C@@H](O)[C@H]1O [DIADENOSINE TETRAPHOSPHATE] yielded an EC50 [1] greater than 300000 nM, a Ratio efficacy [2] of 2 and an EC50 [3] of 335 nM. It also gave an EC50 [4] of 170 nM, an EC50 [5] of 740000 nM and an Efficacy [6] of 68%. It also gave an Efficacy [7] of 100%, an Efficacy [8] of 15% and an Efficacy [9] of 98%. It also gave an Efficacy [10] of 128%, a Ratio EC50 [11] of 560 and an EC50 [12] of 345 nM. It also gave an EC50 [13] of 423 nM, an EC50 [14] of 665 nM and an Efficacy [15] of 86%. The EC50 [16] was 1230 nM, the EC50 [17] was 145 nM and the Efficacy [18] was “inactive”. For the same compound, the EC50 [19] was 81000 nM, the Efficacy [20] was 12% and the Efficacy [21] was 117%. For the same compound, the Efficacy [22] was 68%, the EC50 [23] was 185 nM and the Efficacy [24] was 149%. For the same compound, the Efficacy [25] was “inactive” and the EC50 [26] was 167 nM.
With Nc1c(S(=O)(=O)O)cc(Nc2ccc(Nc3nc(Cl)nc(Nc4cccc(S(=O)(=O)O)c4)n3)c(S(=O)(=O)O)c2)c2c1C(=O)c1ccccc1C2=O [RB 2] the inhibition [27] was 55%, the Ratio IC50 [28] was 0.6 and the IC50 [29] was 9300 nM. It also gave an IC50 [30] of 18600 nM, an inhibition [31] of 55% and an IC50 [32] of 1570 nM. For the same compound, the IC50 [33] was 1620 nM, the IC50 [34] was greater than 100000 nM and the IC50 [35] was 1050 nM.

Reference: ChEMBL document CHEMBL1138525 (J Med Chem, 2009)
